Drawing on ChEMBL document CHEMBL1123585, “Differential effects of N-terminal modifications on the biological potencies of growth hormone releasing factor analogues with varying chain lengths” (1987), this text covers Potency and Plasma GH release for two compounds.

The target of experiment [1] is T1, Growth hormone-releasing hormone receptor (Rattus norvegicus) (UniProt Q02644).
T1 sequence (whole entry): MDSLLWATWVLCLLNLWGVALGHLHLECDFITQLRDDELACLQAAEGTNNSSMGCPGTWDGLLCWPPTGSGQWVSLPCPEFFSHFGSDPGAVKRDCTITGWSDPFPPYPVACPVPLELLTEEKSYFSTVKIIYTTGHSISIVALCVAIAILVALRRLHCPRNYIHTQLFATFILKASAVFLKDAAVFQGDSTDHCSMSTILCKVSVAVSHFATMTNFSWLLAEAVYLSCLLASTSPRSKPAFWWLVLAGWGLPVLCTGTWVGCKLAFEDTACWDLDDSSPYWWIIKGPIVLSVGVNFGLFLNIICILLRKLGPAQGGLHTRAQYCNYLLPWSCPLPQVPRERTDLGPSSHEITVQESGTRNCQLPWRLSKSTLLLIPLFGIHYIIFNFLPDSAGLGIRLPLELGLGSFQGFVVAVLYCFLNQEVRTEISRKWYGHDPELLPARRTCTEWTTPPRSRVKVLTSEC
The experiment is described as follows: Tested for the potency of growth hormone (GRF) on subcutaneous administration in anesthetized male Charles River rats. The class given is functional, organism-based. In outline: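 Pentobarbital-anesthetized male rats (175-275 g), six to nine per group, received two subcutaneous doses of analogue or of reference GRF(1-29)NH2, in 0.5 mL, 30 min after anesthesia. Plasma GH measured by RIA 15 min later. Potency with 95% confidence limits calculated from a four-point assay design by the Pugsley method.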

For experiment [2], the system named is Rattus norvegicus. The experiment is described as follows: Effect on growth hormone release(GRF) was determined in nembutal-anesthetized rat, at dose of 4 ug/100 g body weight. It counts as functional, organism-based. In short, it runs like this:
(§1)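 Male Charles River rats (175-275 g), anesthetized with sodium pentobarbital 6 mg/100 g body weight. Six to nine per group. Peptide or saline given subcutaneously in 0.5 mL, 30 min after anesthetic. Jugular vein blood taken 15 min post-injection. Plasma GH measured by radioimmunoassay and reported as ng/mL, mean ± SEM.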

Experiment [3] concerns the target T1, Growth hormone-releasing hormone receptor (Rattus norvegicus). The experiment is described as follows: In vitro rat pituitary cell growth hormone response was obtained. As to conditions: Pituitary gland cell. The class given is functional, cell-based.
Experiment [4] has the same target. The experiment is described as follows: Effect on growth hormone release(GRF) was determined in nembutal-anesthetized rat, at dose of 10 ug/100 g body weight. The class given is functional. In outline:
as §1

The subject of experiment [5] is Rattus norvegicus. Description: Effect on growth hormone release(GRF) was determined in nembutal-anesthetized rat, at dose of 200 ug/100 g body weight. It counts as functional, organism-based. In outline: as §1
Experiment [6] concerns Rattus norvegicus. The experiment is described as follows: Effect on growth hormone release(GRF) was determined in nembutal-anesthetized rat, at dose of 80 ug/100 g body weight. It counts as functional, organism-based. In outline:
as §1

`CC[C@H](C)[C@H](NC(=O)[C@H](C)NC(=O)[C@@H](CC(=O)O)NC(=O)[C@H](C)NC(=O)[C@@H](N)Cc1ccc(O)cc1)C(=O)N[C@@H](Cc1ccccc1)C(=O)N[C@H](C(=O)N[C@H](CC(N)=O)C(=O)N[C@@H](CO)C(=O)N[C@@H](Cc1ccc(O)cc1)C(=O)N[C@@H](CCCN=C(N)N)C(=O)N[C@@H](CCCCN)C(=O)N[C@H](C(=O)N[C@@H](CC(C)C)C(=O)NCC(=O)N[C@@H](CCC(N)=O)C(=O)N[C@@H](CC(C)C)C(=O)N[C@@H](CO)C(=O)N[C@@H](C)C(=O)N[C@@H](CCCN=C(N)N)C(=O)N[C@@H](CCCCN)C(=O)N[C@@H](CC(C)C)C(=O)N[C@@H](CC(C)C)C(=O)N[C@@H](CCC(N)=O)C(=O)N[C@@H](CC(=O)O)C(=O)N[C@H](C(=O)N[C@@H](CC(C)C)C(N)=O)[C@@H](C)CC)C(C)C)[C@@H](C)O`: the results for the Potency in experiment [1] and in experiment [3] were 199% and 83%, respectively. Further, the results for the Plasma GH release in experiment [2] and in experiment [4] were 899 ng/mL and 2170 ng/mL, respectively.
In the case of `CC[C@H](C)[C@H](NC(=O)[C@H](C)NC(=O)[C@H](CC(=O)O)NC(=O)[C@@H](C)NC(=O)[C@@H](N)Cc1ccc(O)cc1)C(=O)N[C@@H](Cc1ccccc1)C(=O)N[C@H](C(=O)N[C@@H](CC(N)=O)C(=O)N[C@@H](CO)C(=O)N[C@@H](Cc1ccc(O)cc1)C(=O)N[C@@H](CCCN=C(N)N)C(=O)N[C@@H](CCCCN)C(=O)N[C@H](C(=O)N[C@@H](CC(C)C)C(=O)NCC(=O)N[C@@H](CCC(N)=O)C(=O)N[C@@H](CC(C)C)C(=O)N[C@@H](CO)C(=O)N[C@@H](C)C(=O)N[C@@H](CCCN=C(N)N)C(=O)N[C@@H](CCCCN)C(=O)N[C@@H](CC(C)C)C(=O)N[C@@H](CC(C)C)C(=O)N[C@@H](CCC(N)=O)C(=O)N[C@@H](CC(=O)O)C(=O)N[C@H](C(=O)N[C@@H](CC(C)C)C(N)=O)[C@@H](C)CC)C(C)C)[C@@H](C)O` (stereo in doubt; 4), the Potency was found to be 7% in experiment [1] and 0.0004% in experiment [3]. For the same compound, the values for the Plasma GH release in experiment [5] and in experiment [6] were 1500 ng/mL and 742 ng/mL, respectively.
